PREPL inhibitor – PREPL enzyme inhibitors, primary screen, biochemical, fluorescence polarization. Prolyl endopeptidase-like (Homo sapiens), Q4J6C6. recombinant PREPL, fluorescence polarization activity-based probe. inhibition, % at 5.96 µM. actives 0.68% (n = 320,000); in the data active = inhibition above about 43%
Target sequence (Q4J6C6 whole entry, looked up): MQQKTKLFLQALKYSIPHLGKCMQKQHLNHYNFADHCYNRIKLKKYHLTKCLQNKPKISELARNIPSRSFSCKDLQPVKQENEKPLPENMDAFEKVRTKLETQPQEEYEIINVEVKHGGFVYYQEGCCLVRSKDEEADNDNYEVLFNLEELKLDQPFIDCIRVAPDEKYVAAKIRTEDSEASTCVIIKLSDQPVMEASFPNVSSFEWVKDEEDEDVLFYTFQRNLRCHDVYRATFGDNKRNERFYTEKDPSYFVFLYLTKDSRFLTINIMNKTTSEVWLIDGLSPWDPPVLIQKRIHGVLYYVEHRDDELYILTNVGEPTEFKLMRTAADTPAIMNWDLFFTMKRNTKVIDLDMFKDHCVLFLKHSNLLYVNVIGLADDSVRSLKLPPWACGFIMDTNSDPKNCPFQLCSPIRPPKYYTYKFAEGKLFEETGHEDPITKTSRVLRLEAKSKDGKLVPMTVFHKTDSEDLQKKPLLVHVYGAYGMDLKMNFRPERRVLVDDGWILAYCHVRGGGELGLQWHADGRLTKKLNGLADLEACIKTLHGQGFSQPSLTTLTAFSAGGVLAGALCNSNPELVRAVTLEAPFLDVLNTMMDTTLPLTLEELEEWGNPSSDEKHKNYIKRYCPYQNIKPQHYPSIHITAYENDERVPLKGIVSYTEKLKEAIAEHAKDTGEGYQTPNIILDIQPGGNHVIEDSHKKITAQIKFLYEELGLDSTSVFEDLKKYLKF
T cruzi inh – inhibitors of intracellular T. cruzi growth, primary screen, luminescence, NIH3T3 host cells | inhibition, % (no concentration beside the values) | actives 1.4% (n = 300,000) | T. cruzi beta-gal in NIH3T3, 90 h;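 active = mean inhibition across valid replicates above about 55%, limit read from the data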;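 also: signal also drops with host cell toxicity which is not excluded here; higher percent means less beta-gal luminescence so fewer parasites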
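Test system: β-gal T. cruzi (Tulahuen C4) inside NIH/3T3 cells / Quantity: 5,000 cells/well / Measured by: luminescence from GalScreen with 0.05% NP40, read after 60 min / Medium: DMEM plus 2% FBS / Measure: parasite load inhibition, % / Reagent: Tulahuen C4 trypomastigotes, 5000/well / Schedule: co-culture of at least 90 h after 3 h attachment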
NR3A LBD binder – binders of NR3A ligand-binding domain, primary screen, biophysical, differential scanning fluorimetry, uHTS | Glutamate receptor ionotropic, NMDA 3A (GRIN3A) ligand-binding domain | NR3A LBD differential scanning fluorimetry, Tm shift; 0% = protein alone, 100% = glycine-bound protein | Tm shift relative to glycine control, % at 25 µM | actives 2.5% (n = 340,000) | AID 1259313, 2017;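 active = melting temperature shift of at least 10% of the positive control shift, at one fixed dose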
CSC inhib – cancer stem cell viability inhibitors, primary screen, luminescence; cancer stem cell-like cells viability; inhibition, % at 7.5 µM; actives 1.1% (n = 300,000); AID 2717, 2010; in the data active = inhibition above about 75%; tested in HMLE shEcad cells
CHOP inhibitor – inhibitors of CHOP promoter induction, primary screen, cell-based, unfolded protein response, luciferase reporter; CHO-K1 CHOP-promoter luciferase, tunicamycin-induced, 15-18 h; inhibition, % at 10 µM; actives 3.8% (n = 220,000); AID 2732, 2010;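 active = compounds that reduced the stress-induced luciferase reporter signal by more than about 70% of percent inhibition, limit read from the data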
Beta cell apopt – inhibitors of cytokine-induced beta cell apoptosis, primary screen, luminescence; INS-1E cytokine-induced death, ATP luminescence, 48 h; percent of positive-control rescue, neutral wells zero; protection from apoptosis, % (test concentration not listed); actives 0.8% (n = 300,000); AID 435005, 2010;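 active = Every replicate reaches about 75%, or at least half do and their mean reaches it too, limit read from the data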;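 also: higher means more ATP so stronger rescue from cytokine killing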
Large screens that a line does not name were inactive. Shown are actives, neighbours in structure and some others; about 6.7% of the full set was active somewhere.

Cn1cnnc1SCC(=O)NC1CC1	none (no result: T cruzi inh, CHOP inhibitor)
Oc1c(Cl)cc(Cl)cc1C=Nc1ccc(Br)cc1	none (no result: CSC inhib)
CCN1Cc2c(/C=C/c3ccccc3)nc3ccc(OC)cc3c2N(c2cccc(Cl)c2)C1	CSC inhib 107
CCCCCCCN(c1ccccc1)[C@@H]1C[C@H]2CCCC(=O)N3CC[C@@H](C1)[C@@H]23	NR3A LBD binder 18.8 (no result: PREPL inhibitor, T cruzi inh, CSC inhib, CHOP inhibitor, Beta cell apopt)
O=C(Nc1ccc(Oc2ccc(NC(=O)Nc3ccc([N+](=O)[O-])cc3)cc2)cc1)Nc1ccc([N+](=O)[O-])cc1	T cruzi inh 67, Beta cell apopt 110 (no result: NR3A LBD binder)
Fc1ccccc1-c1nnc2ccc3ccccc3n12	none (no result: CHOP inhibitor)
Cc1ccccc1OC(C)c1nc(-c2ccccc2)no1 (configuration not stated)	none
Cc1cc(C)c2c(c1)/C(=c1/sc3n(c1=O)CN(c1ccccc1)CN=3)C(=O)N2	CHOP inhibitor 81.1
Cc1ccc(S(=O)(=O)Nc2ccc3c4c(cccc24)CC3)c(C)c1	none (no result: CHOP inhibitor)
Cc1ccc(C(=O)N2CCC(C(=O)Nc3cccc([N+](=O)[O-])c3)CC2)cc1	none (no result: CHOP inhibitor)
CCOC(=O)C1CCCN(Cc2cccs2)C1 (configuration not stated)	none
Cc1nn(S(=O)(=O)c2ccccc2)c(C)c1S(=O)(=O)N1CCOCC1	none (no result: CHOP inhibitor)
COc1ccccc1CNC(=S)Nc1ccc2nc(N3CCN(C)CC3)cc(C)c2c1	T cruzi inh 57.4, CSC inhib 79.7
CCOC(=O)Nc1nc(-c2ccc(F)cc2F)cs1	none
O=[N+]([O-])c1ccc(S(=O)(=O)N2CCN(c3ccc(N4CCOCC4)nn3)CC2)cc1	T cruzi inh 59.7 (no result: CHOP inhibitor)
Cc1ccc(-c2ccc(OC(=O)c3ccc(=O)[nH]c3)c(C)c2)cc1	CSC inhib 76 (no result: CHOP inhibitor)
CCOC(=O)c1nc2c(ccc3ccccc32)cc1C	none
COc1cc(-c2[nH]ncc2CN2CCN(c3cccc(C)n3)CC2)cc(OC)c1OC	none
CC(C)(C)OC(=O)[C@H](Cc1ccccc1)NC(=O)c1nc[nH]c1C(=O)N[C@@H](Cc1ccccc1)C(=O)OC(C)(C)C	none
Cc1cc(N2O[C@H]3C=C[C@@H]2C3)no1	none (no result: PREPL inhibitor, T cruzi inh, CSC inhib, CHOP inhibitor, Beta cell apopt)
O=C(NNC(=O)c1ccccc1OCc1ccccc1)c1ccccc1O	Beta cell apopt 86 (no result: PREPL inhibitor, CHOP inhibitor)
O=C(NN1c2ccccc2CCc2ccccc21)c1ccccc1Br	CHOP inhibitor 76
O=C(CN1C(=O)NC2(CCCC2)C1=O)N1CCN(S(=O)(=O)c2ccccc2F)CC1	NR3A LBD binder 13.1 (no result: CHOP inhibitor)
Cc1cc(C)c(C#N)c(OCC(=O)c2ccc(Br)cc2)n1	none
O=[N+]([O-])c1ccc(S(=O)(=O)Nc2ccc(-c3ccc(N4CCCC4)nn3)cc2)cc1	T cruzi inh 55.3 (no result: CHOP inhibitor)
COc1ccc(Cl)cc1NC(=O)NNC(=O)c1ccccn1	NR3A LBD binder 77 (no result: PREPL inhibitor, CHOP inhibitor)
CN(c1ccccc1)S(=O)(=O)c1ccc(Cl)c(C(=O)OCC(=O)c2c(N)n(C)c(=O)n(C)c2=O)c1	none (no result: PREPL inhibitor, T cruzi inh, CSC inhib, CHOP inhibitor, Beta cell apopt)
CCOc1ccc(NC(=O)NCC2CCN(c3ccc(OC)cc3)C2)cc1 (configuration not stated)	CHOP inhibitor 76
CCCCCCc1cc2cc(C(=O)Nc3ccccc3)c(=O)oc2cc1O	NR3A LBD binder 17, CSC inhib 100, CHOP inhibitor 71, Beta cell apopt 112
Cc1cc(C)cc(NC(=O)/C=C/c2ccc([N+](=O)[O-])s2)c1	none
N#Cc1c(NCCN)nc(NCc2ccccc2)c2c1CCN(Cc1ccccc1)C2	none (no result: PREPL inhibitor, T cruzi inh, CSC inhib, CHOP inhibitor, Beta cell apopt)
CCOc1ccc(NC2c3ccccc3C(=O)N2Cc2ccco2)cc1 (configuration not stated)	CHOP inhibitor 72.6
CCCNC(=O)c1ccc2c(=O)c(O)c(-c3ccc(C)cc3)[nH]c2c1	Beta cell apopt 81.9
CCN(C[C@H]1N[C@@](CC)(C(=O)OC)[C@H]2C(=O)N(C)C(=O)[C@@H]12)C(=O)Nc1ccc(C)cc1	none (no result: T cruzi inh, CSC inhib, CHOP inhibitor)
Nc1ncnc2c1ncn2[C@@H]1O[C@H](CNS(=O)(=O)c2cc(S(=O)(=O)c3ccccc3)cs2)[C@@H](O)[C@H]1O	NR3A LBD binder 15 (no result: PREPL inhibitor, T cruzi inh, CSC inhib, CHOP inhibitor, Beta cell apopt)
O=C(N/N=C/c1ccc(Br)cc1)c1ccc(Br)o1	NR3A LBD binder 19.5
CCO/C=C1/C(=O)N(CC)c2ccccc21	none (no result: CSC inhib)
Cc1cccc2cc(CN(Cc3cccs3)Cc3nnnn3Cc3ccccc3)c(=O)[nH]c12	T cruzi inh 63
Cc1ccc2c(=O)c(CN3CCCCCC3)c(C)[nH]c2c1C	none (no result: CHOP inhibitor)
O=C(CSc1ccc(Cl)cc1)Nc1cccc(-c2nnc(-c3ccco3)o2)c1	NR3A LBD binder 10.7
CCOC(=O)c1sc(Nc2nc3c(OC)cccc3s2)cc1C	NR3A LBD binder 22.1
COc1ccc(NC(=S)Nc2ccccc2)cc1	none
CCCNC(=O)c1ccc2c(=O)c(O)c(-c3ccc(OC)cc3)[nH]c2c1	none
O=C(O)c1csc(N/N=C/c2ccc(Br)cc2)n1	none (no result: PREPL inhibitor, CSC inhib, Beta cell apopt)
c1ccc(Cc2noc(CN3CCN(CCOc4ccccc4)CC3)n2)cc1	T cruzi inh 57
O=C(Nc1ccc2c(c1)C(=O)N(CC1CCCO1)C2=O)c1ccc(Cl)c(Cl)c1 (configuration not stated)	CHOP inhibitor 91.0 (no result: Beta cell apopt)
Cc1cc(N2CCN(S(=O)(=O)c3ccc(Cl)c(Cl)c3)CC2)c2ccccc2n1	none (no result: T cruzi inh, CSC inhib)
O=C(CN1CCN(c2nc(-c3ccccc3)cs2)CC1)Nc1ccc2c(c1)OCO2	PREPL inhibitor 48 (no result: Beta cell apopt)
Cc1cc(C(=O)N/N=C/c2cc([N+](=O)[O-])ccc2O)c2ccccc2n1	CHOP inhibitor 71
O=C(Cn1nnc2ccccc21)NNC(=S)NC1CCCCC1	none
C/C(=N\Nc1ccc(S(=O)(=O)N2CCOCC2)cc1[N+](=O)[O-])C(C)C	none
CCN(c1cccc(C)c1)S(=O)(=O)c1cc2c3c(c1)CCC(=O)N3CCC2	none (no result: CSC inhib, CHOP inhibitor)
COC(=O)c1ccc(COc2ccccc2/C=C(\C#N)C(=O)Nc2c(C)cccc2C)cc1	CSC inhib 102, Beta cell apopt 107
O=C(Cc1nc(=O)c2ccccc2s1)Nc1ccccc1	NR3A LBD binder 18.0
Cc1nc(N2CCCCC2)c(C#N)c(C)c1[N+](=O)[O-]	CHOP inhibitor 74
COc1cccc(-c2cc(C(=O)Nc3ccc4c(c3)OCO4)no2)c1	NR3A LBD binder 15 (no result: CHOP inhibitor, Beta cell apopt)
COc1ccc(OCCCC(=O)Nc2ccc(N3CCOCC3)cc2)cc1	NR3A LBD binder 28
Cn1cccc1/C=C1\SC(=S)N(NC(=O)c2ccccc2)C1=O	none (no result: T cruzi inh)
CC(C)CN1CCC(=O)N(CCSc2ccc(Br)cc2)CC1	none
CC(=O)N(Cc1ccc(F)cc1)c1cccc(C)c1C	none
COc1ccc(NC(=S)N(Cc2cccc(Br)c2)CC2CCC(C(=O)O)CC2)cc1 (configuration not stated)	NR3A LBD binder 12
CC1Cc2ccccc2N1C(=O)COC(=O)c1ccc(Cl)c(S(=O)(=O)N2CCOCC2)c1 (configuration not stated)	none (no result: T cruzi inh, CHOP inhibitor)
COc1ccc(OC)c(Nc2nc(-c3ccccc3O)nc3ccccc23)c1	none (no result: Beta cell apopt)
